One assay deals with DU-145. Briefly: Cytotoxicity against human DU145 cells by SRB assay. It is filed as functional.
The next assay has as its system NCI-H460. Description: Cytotoxicity against human NCI-H460 cells by SRB assay. It is filed as functional. For orientation: In SRB staining, fixed cells bind dye roughly in proportion to their protein.
In the next assay the test system is SK-OV-3. Briefly: Cytotoxicity against human SKOV3 cells by SRB assay. It is filed as functional.
A short description of assay [1]: Inhibition of bovine brain tubulin assembly after 20 mins. Also noted: species or system Bos taurus. Put shortly: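 Bovine brain tubulin (10 µM) was preincubated with varying compound concentrations in glutamate buffer at 30 °C and then cooled to 0 °C. GTP was added, and the mixtures were warmed to 30 °C in a recording spectrophotometer. Assembly was followed turbidimetrically.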

As for `COc1ccc(/C=C\c2cc(OC)c(OC)c(OC)c2)c(O[C@@H]2O[C@H](C(=O)O)[C@@H](O)[C@H](O)[C@H]2O)c1O`, the concentration for 50% growth inhibition (GI50) – broadly, the concentration that inhibits growth by half – in the assay with DU-145 was 4400 nM; with NCI-H460, 3000 nM; in the assay on SK-OV-3, 2300 nM.

Consider `COc1ccc(/C=C\c2cc(OC)c(OC)c(OC)c2)c(O)c1O` [COMBRETASTATIN A-1], for which the results for the GI50 with DU-145 and in the assay on NCI-H460 were 13 nM and 46 nM, respectively. For the same compound, the midpoint of inhibition in assay [1], the IC50, lay at 1100 nM.

As to `COc1ccc(/C=C\c2cc(OC)c(OC)c(OC)c2)cc1O` [COMBRETASTATIN A4], the GI50 with DU-145 was 1 nM.

On to `COc1ccc(/C=C/c2cc(OC)c(OC)c(OC)c2)c(O[C@@H]2O[C@H](C(=O)O)[C@@H](O)[C@H](O)[C@H]2O)c1O`, for which the figures for the GI50 in the assay on DU-145, in the assay on NCI-H460 and with SK-OV-3 were over 88000 nM, 26000 nM and 30000 nM, respectively.

As for `COc1cc(/C=C\c2ccc(OC)c(O[C@@H]3O[C@H](C(=O)O)[C@@H](O)[C@H](O)[C@H]3O)c2O)cc(OC)c1OC`, the GI50 with DU-145 worked out at 3300 nM; in the assay on NCI-H460 it was 1800 nM; in the assay on SK-OV-3, 2100 nM.

For `COc1cc(/C=C/c2ccc(OC)c(O[C@@H]3O[C@H](C(=O)O)[C@@H](O)[C@H](O)[C@H]3O)c2O)cc(OC)c1OC`, the 50% growth inhibitory concentration (GI50) with DU-145 is over 98000 nM; in the assay with NCI-H460, 26000 nM; with SK-OV-3, over 85000 nM.
